Among the data in ChEMBL document CHEMBL3865824, “New (E)-1-alkyl-1H-benzo[d]imidazol-2-yl)methylene)indolin-2-ones: Synthesis, in vitro cytotoxicity evaluation and apoptosis inducing studies” (Eur J Med Chem, 2016) are IC50 and inhibition of growth values, retold here.

Test [1] in a line: Cytotoxicity against human PC3 cells assessed as reduction in cell viability after 48 hrs by MTT assay. It is filed as functional, cell-based. To be noted: PC-3, 48 h. A digest of the protocol: (§1)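 Cells grown in DMEM or MEM with 10% FBS at 37 °C, 5% CO2. Seeded at 1×10^4 cells/well, incubated 48 h, then exposed to compound for 48 h with vehicle control. MTT (5 mg/mL stock) added for 4 h; formazan dissolved in DMSO, absorbance read at 570 nm. Preliminary screen at 50 µM. Compounds giving >50% inhibition were tested for dose-response curves; IC50 derived by linear regression of % inhibition versus concentration. Mean of three independent experiments in triplicate.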

Test [2] is described as follows: Cytotoxicity against human DU145 cells assessed as reduction in cell viability after 48 hrs by MTT assay. It counts as functional, cell-based. To be noted: DU-145, 48 h. In a few lines: as §1
Test [3] can be described thus: Cytotoxicity against […] cells assessed as reduction in cell viability after 48 hrs by MTT assay. It counts as functional, cell-based. To be noted: 4T1, 48 h. In a few lines: as §1
(In general: Formazan colour is commonly taken as a measure of viable cells.)

Test [4] can be described thus: Cytotoxicity against human A549 cells assessed as reduction in cell viability after 48 hrs by MTT assay. It counts as functional, cell-based. To be noted: A549, 48 h. In a few lines: as §1
Test [5] can be described thus: Cytotoxicity against HGC cells assessed as reduction in cell viability after 48 hrs by MTT assay. It is filed as functional, cell-based. To be noted: Homo sapiens. A digest of the protocol:
as §1

Test [6] in a line: Cytotoxicity against human DU145 cells assessed as growth inhibition at 50 uM after 48 hrs by MTT assay relative to control. To be noted: DU-145, 48 h, read-out: GI. It counts as functional. In a few lines:
as §1

The nature of test [7]: Cytotoxicity against human PC3 cells assessed as growth inhibition at 50 uM after 48 hrs by MTT assay relative to control. To be noted: PC-3, 48 h, read-out: GI. It is filed as functional. In a few lines: as §1
A short description of test [8]: Cytotoxicity against […] cells assessed as growth inhibition at 50 uM after 48 hrs by MTT assay relative to control. It counts as functional. To be noted: Mus musculus, 4T1, 48 h; read-out: GI. In a few lines: as §1
The nature of test [9]: Cytotoxicity against human A549 cells assessed as growth inhibition at 50 uM after 48 hrs by MTT assay relative to control. To be noted: A549, 48 h, read-out: GI. It is filed as functional. In a few lines:
as §1

The nature of test [10]: Cytotoxicity against HGC cells assessed as growth inhibition at 50 uM after 48 hrs by MTT assay relative to control. It is filed as functional. To be noted: Homo sapiens, read-out: GI. In a few lines: as §1
Test [11] is described as follows: Cytotoxicity against human BT549 cells assessed as reduction in cell viability after 48 hrs by MTT assay. To be noted: BT-549, 48 h. It is filed as functional, cell-based. In a few lines: as §1
The nature of test [12]: Cytotoxicity against human MDA-MB-231 cells assessed as reduction in cell viability after 48 hrs by MTT assay. To be noted: MDA-MB-231, 48 h. It is filed as functional, cell-based. A digest of the protocol:
as §1

Test [13] in a line: Cytotoxicity against human MCF7 cells assessed as reduction in cell viability after 48 hrs by MTT assay. It is filed as functional, cell-based. To be noted: MCF7, 48 h. A digest of the protocol: as §1
A short description of test [14]: Cytotoxicity against human BT549 cells assessed as growth inhibition at 50 uM after 48 hrs by MTT assay relative to control. It counts as functional. To be noted: BT-549, 48 h, read-out: GI. In a few lines: as §1
Test [15] is described as follows: Cytotoxicity against human MDA-MB-231 cells assessed as growth inhibition at 50 uM after 48 hrs by MTT assay relative to control. To be noted: MDA-MB-231, 48 h, read-out: GI. It counts as functional. A digest of the protocol: as §1
The nature of test [16]: Cytotoxicity against human MCF7 cells assessed as growth inhibition at 50 uM after 48 hrs by MTT assay relative to control. It is filed as functional. To be noted: MCF7, 48 h, read-out: GI. In a few lines:
as §1

With `CCn1c(/C=C2/C(=O)Nc3ccc(Br)cc32)nc2ccccc21`, the IC50 in test [1] was 42.6 µM; in [2] it was 45.8 µM; in test [3], 40.7 µM; in [4], more than 50 µM; in [5] it was more than 50 µM. Further, the inhibition of growth at 50 µM is more than 50% in test [6]; more than 50% in test [7]; more than 50% in [8]; less than 50% in test [9]; less than 50% in test [10].
On to `Cn1c(/C=C2/C(=O)Nc3ccc(F)cc32)nc2ccccc21`, for which the concentration for half-maximal inhibition (IC50) in test [1] is 34.2 µM; in test [2], 32.3 µM; in test [3], 29.6 µM; in [11], 26.9 µM; in test [12], 21.7 µM; in test [13], 31.6 µM. Further, the figures for the 50% inhibitory concentration (IC50) in [4] and in [5] were 34.6 µM and 37.8 µM, respectively. Besides, the inhibition of growth at 50 µM in test [6], in test [7], in [8], in test [14], in test [15] and in test [16] was more than 50% throughout. Besides, the inhibition of growth at 50 µM in test [9] and in test [10] was more than 50% each time.
As to `Cn1c(/C=C2/C(=O)Nc3ccc(Cl)cc32)nc2ccccc21`, the IC50 in [1] was more than 50 µM; in test [2], 38.9 µM; in [3] it was 43.6 µM; in test [11], 39.1 µM; in test [12], 37.6 µM; in test [13] it was more than 50 µM. In addition, the IC50 amounted to 39.7 µM in test [4] and 43.6 µM in test [5]. Also, the inhibition of growth at 50 µM is more than 50% in test [6]; less than 50% in test [7]; more than 50% in [8]; more than 50% in test [14]; more than 50% in test [15]; less than 50% in [16]. Besides, the inhibition of growth at 50 µM in [9] and in test [10] was more than 50% throughout.
In the case of `CC(C)n1c(/C=C2/C(=O)Nc3ccccc32)nc2ccccc21`, the IC50 in [1] worked out at 37.6 µM; in [2] it was 38.1 µM; in [3] it was 40.4 µM; in test [11] it was 38.9 µM; in test [12], 30.4 µM; in test [13], 39.5 µM. Besides, the IC50 in [4] was found to be 35.3 µM; in [5], 33.5 µM. Moreover, the inhibition of growth at 50 µM in test [6], in test [7], in [8], in [14], in [15] and in test [16] was more than 50% in each case. In addition, the inhibition of growth at 50 µM in [9] and in [10] was more than 50% in each case.
`Cn1c(/C=C2/C(=O)Nc3ccc(Br)cc32)nc2ccccc21`: the IC50 was more than 50 µM in test [1]; 39.6 µM in [2]; more than 50 µM in [3]; more than 50 µM in [11]; more than 50 µM in test [12]; more than 50 µM in test [13]. The IC50 in [4] was 41.2 µM; in test [5], more than 50 µM. Besides, the inhibition of growth at 50 µM in [6] was more than 50%; in test [7] it was less than 50%; in [8] it was less than 50%; in [14], less than 50%; in test [15] it was less than 50%; in test [16] it was less than 50%. Besides, the inhibition of growth at 50 µM was more than 50% in test [9] and less than 50% in [10].
With `CCn1c(/C=C2/C(=O)Nc3ccc(F)cc32)nc2ccccc21`, the IC50 in [1] was more than 50 µM; in [2], 40.6 µM; in test [3], more than 50 µM; in test [11], more than 50 µM; in test [12] it was more than 50 µM; in [13] it was more than 50 µM. The IC50 in [4] and in test [5] was more than 50 µM throughout. The inhibition of growth at 50 µM in [6] is more than 50%; in test [7] it was less than 50%; in test [8] it was less than 50%; in test [14] it was less than 50%; in test [15] it was less than 50%; in test [16], less than 50%. Further, the inhibition of growth at 50 µM in [9] and in [10] was less than 50% each time.
For `Cn1c(/C=C2/C(=O)Nc3ccc([N+](=O)[O-])cc32)nc2ccccc21`, the concentration for half-maximal inhibition (IC50) in [1], in [2], in [3] and in [4] was more than 50 µM each time. In addition, the inhibition of growth at 50 µM in test [6], in test [7], in test [8] and in test [9] was less than 50% each time.
Take `Cc1ccc2c(c1)/C(=C\c1nc3ccccc3n1C)C(=O)N2`: the concentration for half-maximal inhibition (IC50) in test [1], in test [2], in test [3], in test [11], in test [4] and in [5] was more than 50 µM throughout. For the same compound, the inhibition of growth at 50 µM in test [6], in test [7], in test [8], in test [14], in [9] and in test [10] was less than 50% each time.
As to `CCn1c(/C=C2/C(=O)Nc3ccc(Cl)cc32)nc2ccccc21`, the IC50 was more than 50 µM in test [1]; more than 50 µM in test [2]; more than 50 µM in test [3]; more than 50 µM in test [11]; 37.5 µM in test [12]; more than 50 µM in test [13]. Moreover, the IC50 in [4] and in test [5] was more than 50 µM in each case. Moreover, the inhibition of growth at 50 µM was less than 50% in test [6]; less than 50% in test [7]; less than 50% in test [8]; less than 50% in test [14]; more than 50% in [15]; less than 50% in [16]. Also, the inhibition of growth at 50 µM in test [9] and in test [10] was less than 50% throughout.
Regarding `Cn1c(/C=C2/C(=O)Nc3ccccc32)nc2ccccc21`, the IC50 in test [1] was more than 50 µM; in [2], 43.2 µM; in test [3], more than 50 µM; in test [11] it was more than 50 µM; in test [12], more than 50 µM; in [13], more than 50 µM. The 50% inhibitory concentration (IC50) in test [4] and in test [5] was more than 50 µM throughout. The inhibition of growth at 50 µM is more than 50% in test [6]; less than 50% in [7]; less than 50% in test [8]; less than 50% in [14]; less than 50% in test [15]; less than 50% in test [16]. Further, the inhibition of growth at 50 µM in test [9] and in [10] was less than 50% throughout.
With `CCn1c(/C=C2/C(=O)Nc3ccccc32)nc2ccccc21`, the concentration for half-maximal inhibition (IC50) in test [1] is 38 µM; in test [2] it was more than 50 µM; in [3], more than 50 µM; in test [11], more than 50 µM; in test [12], more than 50 µM; in test [4] it was more than 50 µM. In addition, in test [5], the IC50 was more than 50 µM. Also, the inhibition of growth at 50 µM in [6] was less than 50%; in test [7] it was more than 50%; in test [8] it was less than 50%; in test [14], less than 50%; in test [15], less than 50%; in [9], less than 50%. Moreover, in test [10], the inhibition of growth at 50 µM is less than 50%.
As to `CCn1c(/C=C2/C(=O)Nc3ccc([N+](=O)[O-])cc32)nc2ccccc21`, the concentration for half-maximal inhibition (IC50) was 40.1 µM in test [1]; more than 50 µM in test [2]; more than 50 µM in test [3]; more than 50 µM in test [11]; more than 50 µM in test [13]; more than 50 µM in test [4]. Moreover, the IC50 in [5] is more than 50 µM. For the same compound, the inhibition of growth at 50 µM is less than 50% in test [6]; more than 50% in test [7]; less than 50% in [8]; less than 50% in test [14]; less than 50% in [16]; less than 50% in [9]. In addition, the inhibition of growth at 50 µM in test [10] was less than 50%.

One may read the IC50 as the concentration needed to halve the response being measured.
